Measured values reported in ChEMBL document CHEMBL1649585, “Role of the Mycobacterium tuberculosis P55 efflux pump in intrinsic drug resistance, oxidative stress responses, and growth” (2009).
Values after ≈ are worked out from the molar mass of the structure shown. Active and inactive are the calls of the source. The rule behind the calls is not given here. Where a SMILES comes first, the peptide text is derived from it. Bridges are numbered along the chain shown (N, C = ends). [ ]: non-standard residue; d: D form. The star is where a group is joined. Ileψ(thiazoline)Cys = CC[C@H](C)[C@H](N)C1=N[C@H](C(=O)*)CS1; dOrn = NCCC[C@@H](N)C(=O)O

Key:
[1] = system: Mycobacterium tuberculosis; assay: Antimicrobial activity against Mycobacterium bovis BCG by resazurine microtiter assay in presence of 1 mg/liter CCCP; format: functional; details: variant bovis BCG, Urine
Method in brief: (§1)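 Resazurin microdilution MIC (serial twofold dilutions, 8 days at 37°C plus 2 days after resazurin) run with a fixed subinhibitory level of efflux pump inhibitor (valinomycin, reserpine or CCCP) present throughout. Triplicate, repeated at least three times.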

[2] = system: Mycobacterium tuberculosis; assay: Antimicrobial activity against Mycobacterium bovis BCG harboring pPAZ23 carrying p27-p55 operon by resazurine microtiter assay; format: functional; details: variant bovis BCG, Urine
Method in brief: (§2)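 Resazurin microdilution in liquid medium: serial twofold compound dilutions, plates incubated 8 days at 37°C, then 2 more days after adding resazurin. MIC read from the indicator. Run in triplicate and repeated at least three times.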

[3] = system: Mycobacterium tuberculosis; assay: Ratio of MIC for Mycobacterium bovis BCG harboring pPAZ23 carrying p27-p55 operon to MIC for wild-type Mycobacterium bovis BCG; format: functional, variant bovis BCG
[4] = system: Mycobacterium tuberculosis; assay: Ratio of MIC for wild type Mycobacterium bovis BCG to MIC for Mycobacterium bovis BCG KOP55 harboring inactivated p55 gene; format: functional, variant bovis BCG
[5] = system: Mycobacterium tuberculosis; assay: Antimicrobial activity against Mycobacterium bovis BCG by resazurine microtiter assay; format: functional; details: variant bovis BCG, Urine; method in brief: as §2
[6] = system: Mycobacterium tuberculosis; assay: Antimicrobial activity against Mycobacterium bovis BCG by twofold dilution method; format: functional; details: variant bovis BCG
Method in brief: (§3)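 Agar MIC: log-phase cultures diluted to 10^5 cells/ml, 10 µl spotted onto Middlebrook 7H10 plates with serial twofold antibiotic dilutions. Visible growth scored after 21 days at 37°C. Triplicate, repeated at least three times.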

[7] = system: Mycobacterium tuberculosis; assay: Antimicrobial activity against Mycobacterium bovis BCG harboring pPAZ23 carrying p27-p55 operon by twofold dilution method; format: functional; details: variant bovis BCG; method in brief: as §3
[8] = system: Mycobacterium tuberculosis; assay: Effect on intracellular redox potential in wild-type Mycobacterium bovis BCG assessed as accumulation of formazan at 5 mg/liter after 1 hr by MTT assay; format: functional, organism-based; details: variant bovis BCG
Method in brief: (§4)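 MTT reduction as an index of intracellular redox potential: cultures at OD600 0.2 treated with drug or solvent for 1 h at 37°C in quadruplicate wells, MTT (2 mg/ml stock) added, 3 h further incubation. Formazan solubilised with 10% SDS, 30 min shaking, absorbance at 600 nm. Repeated at least three independent times.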

[9] = system: Mycobacterium tuberculosis; assay: Antimicrobial activity against Mycobacterium bovis BCG by resazurine microtiter assay in presence of 0.1 mg/liter valinomycin; format: functional; details: variant bovis BCG, Urine; method in brief: as §1
[10] = system: Mycobacterium tuberculosis; assay: Ratio of MIC for wild type Mycobacterium bovis BCG to MIC for wild type Mycobacterium bovis BCG in presence of 1 mg/liter CCCP; format: functional, variant bovis BCG
[11] = system: Mycobacterium tuberculosis; assay: Antimicrobial activity against Mycobacterium bovis BCG by resazurine microtiter assay in presence of 0.5 mg/liter reserpine; format: functional; details: variant bovis BCG, Urine; method in brief: as §1
[12] = system: Mycobacterium tuberculosis; assay: Increase in intracellular redox potential in wild-type Mycobacterium bovis BCG assessed as increased accumulation of formazan at 5 mg/liter after 1 hr by MTT assay; format: functional, variant bovis BCG; method in brief: as §4
[13] = system: Mycobacterium tuberculosis; assay: Decrease in intracellular redox potential in wild-type Mycobacterium bovis BCG assessed as decreased accumulation of formazan at 256 mg/liter after 1 hr by MTT assay; format: functional, variant bovis BCG; parameters: scale not given: the % may be the effect or the level left; method in brief: as §4

CN[C@H](CC(C)C)C(=O)N[C@H]1C(=O)N[C@@H](CC(N)=O)C(=O)N[C@H]2C(=O)N[C@H]3C(=O)N[C@H](C(=O)N[C@H](C(=O)O)c4cc(O)cc(O)c4-c4cc3ccc4O)[C@H](O)c3ccc(c(Cl)c3)Oc3cc2cc(c3O[C@@H]2O[C@H](CO)[C@@H](O)[C@H](O)[C@H]2O[C@H]2C[C@](C)(N)[C@H](O)[C@H](C)O2)Oc2ccc(cc2Cl)[C@H]1O [VANCOMYCIN]
MIC [1]: 4 µg/mL
MIC [2]: 8 µg/mL (≈ 5.52 µM)
Ratio [3]: 2
Ratio [4]: 16
MIC [5]: 4 µg/mL (≈ 2.76 µM)

Clc1ccc(COC(Cn2ccnc2)c2ccc(Cl)cc2Cl)cc1 (centres undefined) [ECONAZOLE]
MIC [6]: 6.4 µg/mL (≈ 16.8 µM)
Ratio [3]: 2
Ratio [4]: 4
MIC [7]: 12.8 µg/mL (≈ 33.5 µM)

CC[C@@H](CO)NCCN[C@@H](CC)CO [ETHAMBUTOL]
MIC [5]: 4 µg/mL (≈ 19.6 µM)

CC[C@H](C)[C@H](N)C1=N[C@H](C(=O)N[C@@H](CC(C)C)C(=O)N[C@H](CCC(=O)O)C(=O)N[C@H](C(=O)N[C@H]2CCCCNC(=O)[C@H](CC(N)=O)NC(=O)[C@@H](CC(=O)O)NC(=O)[C@H](Cc3cnc[nH]3)NC(=O)[C@@H](Cc3ccccc3)NC(=O)[C@H]([C@@H](C)CC)NC(=O)[C@@H](CCCN)NC2=O)[C@@H](C)CC)CS1 [BACITRACIN] ({Ileψ(thiazoline)Cys}-L[dE]IK[dOrn]I[dF]H[dD]N; lactam 4-C)
MIC [1]: > 256 µg/mL
MIC [5]: > 256 µg/mL

CC(C)/N=c1\cc2n(-c3ccc(Cl)cc3)c3ccccc3nc-2cc1Nc1ccc(Cl)cc1 [CLOFAZIMINE]
MIC [6]: 0.1 µg/mL (≈ 0.211 µM)
Activity [8]: inactive
MIC [7]: 0.1 µg/mL (≈ 0.211 µM)

Oc1cc(Cl)ccc1Oc1ccc(Cl)cc1Cl [TRICLOSAN]
MIC [6]: 8 µg/mL (≈ 27.6 µM)

CO[C@H]1/C=C/O[C@@]2(C)Oc3c(C)c(O)c4c(O)c(c(/C=N/N5CCN(C)CC5)c(O)c4c3C2=O)NC(=O)/C(C)=C\C=C\[C@H](C)[C@H](O)[C@@H](C)[C@@H](O)[C@@H](C)[C@H](OC(C)=O)[C@@H]1C [RIFAMPIN]
MIC [9]: 0.0016 µg/mL
MIC [1]: 0.0008 µg/mL
Ratio [10]: 4
MIC [2]: 0.0032 µg/mL (≈ 0.00389 µM)
MIC [11]: 0.0016 µg/mL
MIC [5]: 0.0032 µg/mL (≈ 0.00389 µM)

CO[C@@H]1[C@@H](OC(N)=O)[C@@H](O)[C@H](Oc2ccc3c(O)c(NC(=O)c4ccc(O)c(CC=C(C)C)c4)c(=O)oc3c2C)OC1(C)C [NOVOBIOCIN]
MIC [9]: 8 µg/mL
MIC [1]: 4 µg/mL
Ratio [10]: 4
MIC [11]: 8 µg/mL
MIC [5]: 16 µg/mL (≈ 26.1 µM)

CC(C)[C@@H]1NC(=O)[C@H](C)OC(=O)[C@@H](C(C)C)NC(=O)[C@@H](C(C)C)OC(=O)[C@H](C(C)C)NC(=O)[C@H](C)OC(=O)[C@@H](C(C)C)NC(=O)[C@@H](C(C)C)OC(=O)[C@H](C(C)C)NC(=O)[C@H](C)OC(=O)[C@@H](C(C)C)NC(=O)[C@@H](C(C)C)OC1=O [VALINOMYCIN]
MIC [5]: 0.4 µg/mL (≈ 0.36 µM)

N#CC(C#N)=NNc1cccc(Cl)c1 [CARBONYL CYANIDE M-CHLOROPHENYLHYDRAZONE]
MIC [5]: 4 µg/mL (≈ 19.5 µM)

COC(=O)[C@H]1[C@H]2C[C@@H]3c4[nH]c5cc(OC)ccc5c4CCN3C[C@H]2C[C@@H](OC(=O)c2cc(OC)c(OC)c(OC)c2)[C@@H]1OC [RESERPINE]
MIC [5]: 2 µg/mL (≈ 3.29 µM)

CN(C)CCCN1c2ccccc2Sc2ccc(Cl)cc21 [CHLORPROMAZINE]
MIC [6]: 4 µg/mL (≈ 12.5 µM)

O=[N+]([O-])c1cn2c(n1)OC[C@@H](OCc1ccc(OC(F)(F)F)cc1)C2 [PRETOMANID]
MIC [5]: 0.25 µg/mL (≈ 0.696 µM)

CC1=CC(=O)c2ccccc2C1=O [MENADIONE]
fold change (FC) [12]: 3.5

CN(C)C(=O)/N=N/C(=O)N(C)C [DIAMIDE]
Activity [13]: 25%
